Read-outs that look alike come from different tables or passages of the source.
Key:
Type in all cases: cell-based
MT-4 cytotoxicity assay = conditions: human, MT-4 cells (mock-infected), CC50, MT-4 cell line, n = 3
HIV-1 (IIIB strain) = test: MT-4 antiviral cytoprotection assay, five-day multi-cycle, wild type HIV-1; conditions: for SI (selectivity index): CC50/EC50 ratio, MT-4; for SI (selectivity index) / anti-HIV activity in words: wild type; for anti-HIV activity in words: MT-4 cells
Summary of the method: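 MT-4 cells were pre-infected with a fresh 1:250 dilution of concentrated HIV-1 IIIB stock, or mock-infected for cytotoxicity. Test compound was serially diluted 1:3 in DMSO, then 200-fold into RPMI with 10% FBS and 1% P/S. Controls were no-drug and 5 µM AZT. After 5 days at 37°C, viability was read by CellTiter-Glo luminescence. EC50/CC50 were taken as 50% signal decrease from sigmoidal fits; SI = CC50/EC50.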

[1] = test system: HIV-1 encoding RT mutation K103N; test: MT-4 antiviral assay against HIV-1 encoding RT mutation K103N; conditions: Human immunodeficiency virus 1, MT4, read-out: EC50 K103N
[2] = test system: HIV-1 encoding RT mutation Y181C; test: MT-4 antiviral assay against HIV-1 encoding RT mutation Y181C; conditions: Human immunodeficiency virus 1, MT4, read-out: EC50 Y181C
MT-4 cells = test: MT-4 cytotoxicity assay; conditions: MT-4 cell line, n = 3
[3] = Human immunodeficiency virus 1, IIIB, MT4, read-out: EC50 w.t.

Molecule | CC50 at 5 days (MT-4 cytotoxicity assay) | SI (selectivity index) (HIV-1 (IIIB strain)) | EC50 (HIV-1 (IIIB strain); [3]) | EC50 [1] | EC50 [2] | anti-HIV activity in words (HIV-1 (IIIB strain)) | CC50 (MT-4 cells) | EC50 (HIV-1 (IIIB strain); read-out: EC50 w.t., MT-4 cell line, HIV-1 IIIB wild type, n = 3)
COc1cc(F)c(Nc2cc(OC)nc(Nc3ccc(C#N)cc3)n2)c(F)c1 [Compound 33, 4-((4-((2,6-difluoro-4-methoxyphenyl)amino)-6-methoxypyrimidin-2-yl)amino)benzonitrile] | 39000 nM | 5571 | 7 nM | – | – | – | – | –
Cc1cc(C(=O)c2c(F)cc(F)cc2F)nc(Nc2ccc(C#N)cc2)n1 [Compound 18, 4-((4-methyl-6–(2,4,6-trifluorobenzoyl)pyrimidin-2-yl)amino)benzonitrile] | 57100 nM | – | 160 nM | – | – | – | – | –
O=C1Nc2ccc(Cl)cc2[C@@](C#CC2CC2)(C(F)(F)F)O1 [EFV, efavirenz, reference compound] | 20600 nM | – | – | 101 nM | 5 nM | – | – | –
COc1cc(F)c(Nc2cc(Cl)nc(Nc3ccc(C#N)cc3)n2)c(F)c1 [Compound 29, 4-((4-chloro-6-((2,6-difluoro-4-methoxyphenyl)amino)pyrimidin-2-yl)amino)benzonitrile] | 16000 nM | 2667 | 6 nM | 204 nM | 651 nM | – | – | –
COc1cc(Nc2c(F)cc(F)cc2F)nc(Nc2ccc(C#N)cc2)n1 [Compound 34, 4-((4-methoxy-6-((2,4,6-trifluorophenyl)amino)pyrimidin-2-yl)amino)benzonitrile] | 9990 nM | 454 | 22 nM | 1210 nM | 2020 nM | – | – | –
N#Cc1ccc(Nc2cc(N)nc(C(=O)c3c(F)cc(F)cc3F)n2)cc1 [Compound 12, 4-((6-amino-2–(2,4,6-trifluorobenzoyl)pyrimidin-4-yl)amino)benzonitrile] | 42000 nM | 24.3 | 1730 nM | – | – | micromolar range | – | –
N#Cc1ccc(Nc2nc(Cl)cc(Nc3c(F)cc(F)cc3F)n2)cc1 [Compound 30, 4-((4-chloro-6-((2,4,6-trifluorophenyl)amino)pyrimidin-2-yl)amino)benzonitrile] | 10200 nM | 378 | 27 nM | 1020 nM | 2000 nM | – | – | –
N#Cc1ccc(Nc2nc(Cl)cc(Oc3c(F)cc(F)cc3F)n2)cc1 [Compound 28, 4-((4-chloro-6–(2,4,6-trifluorophenoxy)pyrimidin-2-yl)amino)benzonitrile] | 14000 nM | 264 | 53 nM | 657 nM | 2530 nM | – | – | –
COc1cc(F)c(Oc2cc(Cl)nc(Nc3ccc(C#N)cc3)n2)c(F)c1 [Compound 27, 4-((4-chloro-6–(2,6-difluoro-4-methoxyphenoxy)pyrimidin-2-yl)amino)benzonitrile] | 16100 nM | 847 | 19 nM | 413 nM | 1640 nM | – | – | –
COc1cc(F)c(C(=O)c2cc(N)nc(Nc3ccc(C#N)cc3)n2)c(F)c1 [Compound 13, 4-((4-amino-6–(2,6-difluoro-4-methoxybenzoyl)pyrimidin-2-yl)amino)benzonitrile] | 19600 nM | 4900 | 4 nM | 226 nM | 797 nM | low nanomolar activities | – | –
4-((4-amino-6–(2,6-difluoro-4-methoxybenzoyl)pyrimidin-2-yl)amino)benzonitrile [Compound 15] | – | – | – | – | – | micromolar range | 7700 nM | 2200 nM
COc1cc(Oc2c(F)cc(F)cc2F)nc(Nc2ccc(C#N)cc2)n1 [Compound 32, 4-((4-methoxy-6–(2,4,6-trifluorophenoxy)pyrimidin-2-yl)amino)benzonitrile] | 50000 nM | 926 | 54 nM | 560 nM | 7700 nM | – | – | –
Cc1cc(C#N)cc(C)c1Oc1nc(Nc2ccc(C#N)cc2)nc(N)c1Br [ETR, etravirine, reference compound] | 5880 nM | 2940 | 2 nM | 2 nM | 12 nM | – | – | –
COc1cc(F)c(Oc2cc(N)nc(Nc3ccc(C#N)cc3)n2)c(F)c1 [Compound 35, 4-((4-amino-6–(2,6-difluoro-4-methoxyphenoxy)pyrimidin-2-yl)amino)benzonitrile] | 21700 nM | 10,850 | 2 nM | 36 nM | 637 nM | – | – | –
COc1cc(F)c(C(=O)c2nc(N)cc(Nc3ccc(C#N)cc3)n2)c(F)c1 [Compound 11, 4-((6-amino-2–(2,6-difluoro-4-methoxybenzoyl)pyrimidin-4-yl)amino)benzonitrile] | 6240 nM | 7.14 | 874 nM | – | – | micromolar range | – | –
COc1cc(F)c(Oc2cc(OC)nc(Nc3ccc(C#N)cc3)n2)c(F)c1 [Compound 31, 4-((4–(2,6-difluoro-4-methoxyphenoxy)-6-methoxypyrimidin-2-yl)amino)benzonitrile] | 15800 nM | 832 | 19 nM | 444 nM | 4370 nM | – | – | –
N#Cc1ccc(Nc2nc(N)cc(C(=O)c3c(F)cc(F)cc3F)n2)cc1 [Compound 14, 4-((4-amino-6–(2,4,6-trifluorobenzoyl)pyrimidin-2-yl)amino)benzonitrile] | 24300 nM | 935 | 26 nM | 1700 nM | 3900 nM | low nanomolar activities | – | –
N#Cc1ccc(Nc2nc(N)cc(Nc3c(F)cc(F)cc3F)n2)cc1 [Compound 38, 4-((4-amino-6-((2,4,6-trifluorophenyl)amino)pyrimidin-2-yl)amino)benzonitrile] | 34800 nM | 1289 | 27 nM | 1650 nM | 13700 nM | – | – | –
N#Cc1ccc(Nc2nc(N)cc(Oc3c(F)cc(F)cc3F)n2)cc1 [Compound 36, 4-((4-amino-6–(2,4,6-trifluorophenoxy)pyrimidin-2-yl)amino)benzonitrile] | 19600 nM | 293 | 67 nM | 67 nM | 6660 nM | – | – | –
N#Cc1ccc(Nc2cc(C(=O)c3c(F)cc(F)cc3F)nc(N)n2)cc1 [Compound 16, 4-((2-amino-6–(2,4,6-trifluorobenzoyl)pyrimidin-4-yl)amino)benzonitrile] | 981 nM | 0.025 | 40000 nM | – | – | micromolar range | – | –
COc1cc(F)c(Nc2cc(N)nc(Nc3ccc(C#N)cc3)n2)c(F)c1 [Compound 37, 4-((4-amino-6-((2,6-difluoro-4-methoxyphenyl)amino)pyrimidin-2-yl)amino)benzonitrile] | 17200 nM | 5733 | 3 nM | 62 nM | 437 nM | – | – | –
COc1cc(C(=O)c2c(F)cc(F)cc2F)nc(Nc2ccc(C#N)cc2)n1 [Compound 22, 4-((4-methoxy-6–(2,4,6-trifluorobenzoyl)pyrimidin-2-yl)amino)benzonitrile] | 9160 nM | 19.4 | 473 nM | – | – | – | – | –
